# Only some compounds are listed: those with a hit (about 3.7% of all), similar ones and a draw of the others.
# hERG rescue: shields human hERG channel from block by proarrhythmic agents | 0.51% of 310,000 active | activation (rescue from dofetilide block), less the hit threshold, % at 10 µM | Q12809 | AID 1511 | CHO-hERG, FluxOR thallium flux, dofetilide IC70 present;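 active = activation above the mean of controls blocked by dofetilide plus 5 SD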;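 also: thallium influx through hERG after potassium depolarization seen as dye fluorescence rise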
# KCNK3 inh: human KCNK3 channel inhibition, primary screen; CHO-KCNK3 thallium flux, FluxOR fluorescence; active compounds read low; 0.84% of 340,000 active; B-score at 10 µM;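 active = B-score under library mean minus 4 SD, starting fluorescence ratio at most library mean plus 5 SD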;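 also: more negative B-score means stronger inhibition of thallium flux through KCNK3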
# KCNQ1 pot: potentiators or activators of human KCNQ1 potassium channel; P51787; CHO-K1 KCNQ1, thallium flux FluxOR fluorescence; active compounds read high; B-score at 10 µM; 0.35% of 310,000 active;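 active = fluorescence ratio B-score, a plate-corrected score, at least three library SD, with initial intensity B-score within 5 SD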
#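 assay system = KCNQ1-transfected CHO-K1 cells | medium = assay buffer with matched DMSO | probe or stimulus = depolarizing K+/Tl+ stimulus, K2SO4 and Tl2SO4 each 12.5 mM in 5x stock | dosing = single dose | incubation = dye 90 min, compound 20 min, room temperature | detection = kinetic FluxOR fluorescence, 10 s baseline plus 110 s post-stimulus | evaluation = ratio B score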
# Kir21 inh: Kir2.1 (mouse) channel inhibition. P35561. HEK293-Kir2.1, FluxOR thallium flux fluorescence; active compounds read low. B-score at 10 µM. 0.85% of 310,000 active. AID 1672;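 active = fluorescence ratio B-score at or below minus 3 SD of library scores, with starting-brightness B-score within 2 SD, cut at about -4.2 in these data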;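 also: channel flux triggered by added potassium and thallium sulfate stimulus; B-score of peak minus minimum fluorescence over baseline after thallium stimulus; more negative B-score means stronger Kir2.1 block with less thallium influx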
# Target sequence (P35561 whole entry, looked up): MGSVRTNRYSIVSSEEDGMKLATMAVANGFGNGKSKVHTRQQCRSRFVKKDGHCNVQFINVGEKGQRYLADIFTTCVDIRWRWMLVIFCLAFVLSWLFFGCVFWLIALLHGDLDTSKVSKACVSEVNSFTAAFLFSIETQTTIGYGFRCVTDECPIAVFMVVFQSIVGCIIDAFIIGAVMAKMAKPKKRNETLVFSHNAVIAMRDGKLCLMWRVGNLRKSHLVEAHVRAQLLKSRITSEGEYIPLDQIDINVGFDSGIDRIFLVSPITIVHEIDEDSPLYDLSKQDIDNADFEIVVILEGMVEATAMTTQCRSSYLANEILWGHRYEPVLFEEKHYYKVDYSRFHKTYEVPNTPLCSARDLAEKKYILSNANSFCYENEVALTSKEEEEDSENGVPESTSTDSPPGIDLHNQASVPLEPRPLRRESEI
# KCNK9 inh: human KCNK9 channel inhibition; B-score at 10 µM; 1.2% of 310,000 active; HEK293 KCNK9, FluxOR thallium flux fluorescence; active compounds read low; Q9NPC2;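 active = ratio B-score over 3 SD below the library mean, with starting fluorescence within 5 SD of its mean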;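 also: negative B-score means less thallium flux so channel inhibition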
# KCNQ1 block: blocks the human KCNQ1 potassium channel. P51787. CHO-K1 KCNQ1, FluxOR thallium flux fluorescence; active compounds read high. B-score at 10 µM. 1.3% of 310,000 active;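 active = compounds whose thallium flux B-score, printed positive for inhibition, exceeds three library SD while starting fluorescence stays within three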;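 also: channel opened by potassium depolarization with thallium stimulus after 20 min compound exposure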
# KCNK3 confirm: confirmation of human KCNK3 two-pore domain potassium channel inhibitors. 99% of 2,400 active. shares compounds with KCNK3 inh. ratio percent of control, % at 10 µM. CHO-KCNK3 thallium flux, FluxOR fluorescence; 0% buffer, 100% carvedilol maximal block;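 active = ratio percent of control, averaged over triplicates, above buffer control mean plus 5 SD, cut at about 64% in these data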;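 also: ratio is the fluorescence rise from min to max over baseline after thallium stimulus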
# KCNK3 noninduced: KCNK3 inhibitor counter-screen hit in non-induced cells; shares compounds with KCNK3 inh; non-induced KCNK3 parental cells, FluxOR thallium flux; active compounds read low; thallium flux ratio (lower = more inhibition) at 10 µM; 40% of 2,400 active; AID 651747;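 active = thallium flux ratio, averaged over three wells, more than 5 SD below the buffer control mean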;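 also: host cells are CHO cells without KCNK3 induction; ratio is peak minus trough fluorescence over baseline then normalized to buffer controls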
# The depositor's hits bear a star; i = inactive; x = no result shown.
SMILES,hERG rescue,KCNK3 inh,KCNQ1 pot,Kir21 inh,KCNK9 inh,KCNQ1 block,KCNK3 confirm,KCNK3 noninduced
CCOc1ccc(OCC)c(S(=O)(=O)n2cnc(C)c2)c1,-9,-8.8*,i,-0.78,i,i,82*,i
O=C(CSc1nnc(CCc2ccccc2)n1-c1ccc(Cl)cc1)NCc1ccccc1,-4,i,i,-3.4,i,i,x,x
Cc1sc2nc(C3CC3)nc(SCC(=O)N3CCCc4ccccc43)c2c1C,-7,x,i,-1.2,i,i,x,x
COc1cccc(CN(C)CC(=O)NCc2ccc(F)cc2)c1OC,-5,i,i,0.6,i,i,x,x
CCc1ccc(NC(=O)N(CCCN2CCOCC2)C(C)c2cc3cccc(OC)c3o2)cc1 (stereo unspecified),-13,-8.8*,i,-0.28,i,i,118*,i
CCOC(=O)N1CCC2(CC1)CC(=O)c1c(ccc3oc(C(=O)O)c(C)c13)O2,-17,-15*,i,0.39,i,i,0,i
COc1ccc(OC)c2c1sc(=NC(=O)C1COc3ccccc3O1)n2C (stereo unspecified),-10,-9.6*,i,-0.44,i,i,108*,i
Oc1cnc2ccccc2c1CN1CCOCC1,-2,-8.9*,i,0.83,i,i,82*,i
COC(=O)[C@H](CCSC)NC(=O)Cn1cnc2c(OCc3ccccc3)ncnc21,x,i,x,x,x,x,x,x
Cc1c(CCOC(=O)CC23CC4CC(CC(C4)C2)C3)sc[n+]1CC(=O)c1ccc(Br)cc1,-33,-10*,i,-1.8,i,6*,119*,i
COc1ccc(C)cc1NC(=O)c1sc2ncnc(N3CCN(c4ccccn4)CC3)c2c1C,-3,-11*,i,0.19,i,i,116*,i
CC(C)(C)NC(=O)c1cccc2c1OC(C)(C)C2,-9,i,i,-0.18,i,i,x,x
COc1ccc(Cl)cc1NC(=O)CN(C)C(=O)c1cc2c(s1)CCC(C)C2 (stereo unspecified),-11,-8.8*,i,0.8,i,i,107*,i
Cc1ccc(C(C)(C)C)cc1S(=O)(=O)N1CC(=O)Nc2ccccc21,-10,i,i,0.5,i,i,x,x
CCCN=C1CC(C)(C)CC(=O)/C1=C(/O)CCC,-3,-9*,i,2.2,i,i,99*,i
Cc1ccccc1CC(=O)c1ccc(O)c(C)c1O,-12,-13*,i,-0.64,i,i,115*,0.15*
COc1ccc(Cc2c(N)nc(C)nc2N)cc1,-14,i,i,0.18,i,i,x,x
CCN(CC)S(=O)(=O)c1cc(NC(=O)C(=O)c2c(-c3ccccc3)cc3ccccn23)ccc1C,-9,-10*,i,-0.03,i,i,105*,i
CC(Oc1ccccc1F)c1nnc(SCC(=O)N(c2ccccc2)C2CCS(=O)(=O)C2)o1 (stereo unspecified),x,i,x,x,x,x,x,x
O=C(Nc1nnc(-c2ccncc2)o1)c1ccccc1,-8,i,i,1.1,i,i,x,x
COc1cc(O)c(C=Nc2ccccc2NS(=O)(=O)c2ccc(C)cc2)c(OC)c1,x,i,x,x,x,x,x,x
COc1ccc2nc(NC(=O)CN3C(=O)NC4(CCCCC4)C3=O)sc2c1,-3,i,i,0.49,i,i,x,x
CCn1nnc(NC(=O)COc2ccc(C3CCCCC3)cc2)n1,-15,-9.7*,i,0.54,i,i,94*,0.16*
Cc1ccccc1NC1=C(Cl)C(=O)OC1OC(=O)c1ccccc1C (stereo unspecified),-6,-12*,i,-0.68,i,i,128*,0.11*
